The values that follow come from ChEMBL document CHEMBL1151831, “Acylated iridoids with cytotoxicity from Valeriana jatamansi” (J Nat Prod, 2009).

In general, pIC50 refers to −log10 of the IC50, conventionally taken in molar units. A higher pIC50 goes with a small IC50.

SMILES strings stand for the structures. pIC50: −log10 of the molar value.

Common to all, as to type: functional, cell-based
Test [1] in a line: Cytotoxicity against human PC3M cells after 24 hrs by MTT assay. To be noted: PC-3M. The procedure, abridged:
(§1)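 Human cancer lines from ATCC, seeded at 3000 cells per well and exposed 24 h later to a range of concentrations for 24 h. MTT was then added, plates were incubated a further 24 h, and viability was read as absorbance at 570 nm. IC50 values were calculated from the readings.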

Test [2] concerns HCT-8. The test is described as follows: Cytotoxicity against human HCT8 cells after 24 hrs by MTT assay. To be noted: HCT-8, 24 h. The procedure, abridged:
as §1
For orientation: Formazan colour is commonly taken as a measure of viable cells.

Test [3] deals with Bel-7402. In words: Cytotoxicity against human Bel7402 cells after 24 hrs by MTT assay. To be noted: Bel-7402, 24 h. A digest of the protocol:
as §1

The subject of test [4] is A549. In words: Cytotoxicity against human A549 cells after 24 hrs by MTT assay. The settings on record: A549, 24 h. A digest of the protocol: as §1

`CC(=O)O[C@H]1C[C@]2(O)C(COC(=O)C(OC(=O)CC(C)C)C(C)C)=CO[C@@H](OC(=O)CC(C)C)[C@@H]2[C@@]1(O)COC(=O)CC(C)(C)OC(C)=O` (stereo partly specified) [JATAMANVALTRATE A]: the pIC50 in test [1] was 5.28; in test [2], under 5.00; in test [3], under 5.00; in test [4], under 5.00.

Turning to `CC(=O)O[C@H]1C[C@@H]2C(COC(=O)CC(C)C)=CO[C@@H](OC(=O)CC(C)C)[C@@H]2[C@@]1(O)CO` [JATAMANVALTRATE H], the pIC50 in test [1] was 5.28; in test [2], under 5.00; in test [3], under 5.00; in test [4], under 5.00.

As to `CC(=O)O[C@H]1C[C@@H]2C(COC(=O)CC(C)C)=CO[C@@H](OC(=O)CC(C)C)[C@@H]2[C@@]1(O)COC(=O)CC(C)(C)OC(C)=O` [JATAMANVALTRATE F], the pIC50 was 5.37 in test [1], under 5.00 in test [2], 5.06 in test [3] and under 5.00 in test [4].

As to `CC(=O)OCC1=CO[C@@H](OC(=O)CC(C)C)[C@H]2C1=C[C@H](OC(=O)CC(C)C)[C@]21CO1` [VALTRATE], the pIC50 in test [1] is 5.80; in test [2] it was 5.74; in test [3], 5.21; in test [4], 5.43.

For `COC[C@@]1(O)[C@@H](OC(C)=O)C[C@]2(O)C(COC(=O)C(OC(=O)CC(C)C)C(C)C)=CO[C@@H](OC(=O)CC(C)C)[C@H]12` (stereo partly specified) [JATAMANVALTRATE E], the pIC50 in test [1] is under 5.00; in test [2], 5.01; in test [3], 5.07; in test [4] it was under 5.00.

With `CC(=O)O[C@H]1C[C@]2(O)C(COC(=O)C(OC(=O)CC(C)C)C(C)C)=CO[C@@H](OC(=O)CC(C)C)[C@@H]2[C@@]1(O)COC(=O)c1ccccc1O` (stereo partly specified) [JATAMANVALTRATE D], the pIC50 in test [1] was 5.42; in test [2] it was 5.35; in test [3], 5.01; in test [4], under 5.00.

In the case of `CC(=O)OC[C@@]1(O)[C@@H](OC(C)=O)C[C@]2(O)C(COC(=O)C(OC(=O)CC(C)C)C(C)C)=CO[C@@H](OC(=O)CC(C)C)[C@H]12` (stereo partly specified) [JATAMANVALTRATE C], the pIC50 in test [1], in test [2], in test [3] and in test [4] was under 5.00 each time.

As for `CC(=O)OCC1=CO[C@@H](OC(=O)CC(C)C)[C@H]2C1=C[C@H](OC(=O)CC(C)C)[C@]2(O)COC(C)=O`, the pIC50 in test [1] is under 5.00; in test [2] it was under 5.00; in test [3] it was under 5.00; in test [4] it was 5.07.

`CC(=O)OC[C@]1(O)[C@H]2[C@H](OC(=O)CC(C)C)OC=C(COC(=O)C(OC(=O)CC(C)C)C(C)C)[C@@]2(O)C[C@@H]1O` (stereo partly specified) [VALERIOTRIATE B]: the pIC50 in test [1] is 5.41; in test [2] it was under 5.00; in test [3], under 5.00; in test [4], under 5.00.

For `CC(=O)OC[C@]1(O)[C@H]2[C@H](OC(=O)CC(C)C)OC=C(COC(=O)CC(C)C)[C@H]2C[C@@H]1O` [JATAMANVALTRATE G], the pIC50 in test [1] is 5.25; in test [2], under 5.00; in test [3] it was 5.23; in test [4], under 5.00.

In the case of `CC(=O)O[C@H]1C=C2C(COC(=O)CC(C)C)=CO[C@@H](OC(=O)CC(C)C)[C@@H]2[C@@]1(O)COC(=O)c1ccccc1O` [JATAMANVALTRATE I], the pIC50 in test [1] is 5.41; in test [2], 5.01; in test [3] it was under 5.00; in test [4], under 5.00.

Turning to `CC(=O)OCC1=CO[C@@H](OC(=O)CC(C)C)[C@H]2C1=C[C@H](OC(=O)CC(C)(C)OC(C)=O)[C@]21CO1` [ACEVALTRATE], the pIC50 in test [1] is 5.85; in test [2], 6.00; in test [3] it was 5.77; in test [4], 5.54.

On to `CC(=O)O[C@H]1C(=O)[C@@]2(C)[C@H]([C@H](OC(=O)c3ccccc3)[C@]3(O)C[C@H](OC(=O)[C@H](O)[C@@H](NC(=O)c4ccccc4)c4ccccc4)C(C)=C1C3(C)C)[C@]1(OC(C)=O)CO[C@@H]1C[C@@H]2O` [PACLITAXEL], for which the pIC50 is 7.57 in test [1], 7.02 in test [3] and 8.28 in test [4].

For the compound `CC(C)CC(=O)OC(C(=O)OCC1=CO[C@@H](OC(=O)CC(C)C)[C@@H]2[C@@]3(CO3)[C@@H](O)C[C@]12O)C(C)C` (stereo partly specified) [JATAMANVALTRATE L], the pIC50 in test [1] is 5.47; in test [2], under 5.00; in test [3] it was 5.12; in test [4], under 5.00.

Turning to `CC(=O)O[C@H]1C[C@]2(O)C(COC(=O)C(OC(=O)CC(C)C)C(C)C)=CO[C@@H](OC(=O)CC(C)C)[C@@H]2[C@@]12CO2` (stereo partly specified), the pIC50 in test [1] was 5.72; in test [2], 5.60; in test [3], 5.40; in test [4], 5.13.

Turning to `CC(=O)O[C@H]1C[C@@H]2C(COC(=O)CC(C)C)=CO[C@@H](OC(=O)CC(C)C)[C@@H]2[C@@]12CO2` [DIDROVALTRATE], the pIC50 in test [1] is 5.42; in test [2] it was 5.18; in test [3], 5.12; in test [4], under 5.00.

As for `CC(=O)O[C@H]1C[C@]2(O)C(COC(=O)CC(C)C)=CO[C@@H](OC(=O)CC(C)C)[C@@H]2[C@@]12CO2`, the pIC50 in test [1] is 5.66; in test [2] it was 5.82; in test [3], 5.64; in test [4], 5.15.

Take `CCOCC1=CO[C@@H](OC(=O)CC(C)C)[C@@H]2[C@@]3(CO3)[C@@H](OC(C)=O)C[C@]12O` [JATAMANVALTRATE M]: the pIC50 in test [1] was 5.20; in test [2] it was under 5.00; in test [3], under 5.00; in test [4], under 5.00.

In the case of `CC(=O)OC[C@]1(O)[C@H]2[C@H](OC(=O)CC(C)C)OC=C(COC(=O)CC(C)C)[C@H]2C[C@@H]1OC(C)=O` [DIDROVALTRATE ACETOXY HYDRIN], the pIC50 in test [1] is 5.80; in test [2] it was 5.59; in test [3] it was 5.36; in test [4], 5.52.

`CC(=O)OCC1=CO[C@@H](OC(=O)CC(C)C)[C@H]2C1=C[C@H](O)[C@]2(O)COC(=O)CC(C)C` [JATAMANVALTRATE J]: the pIC50 in test [1] is 5.24; in test [2], under 5.00; in test [3] it was under 5.00; in test [4], under 5.00.

As for `CC(=O)OCC1=CO[C@@H](OC(=O)CC(C)C)[C@H]2C1=C[C@H](OC(=O)CC(C)C)[C@]2(O)CO` [JATAMANVALTRATE K], the negative logarithm of the IC50 (pIC50) in test [1] was 5.30; in test [2] it was under 5.00; in test [3] it was 5.15; in test [4], under 5.00.

Take `CC(=O)O[C@H]1C[C@]2(O)C(COC(=O)C(OC(=O)CC(C)C)C(C)C)=CO[C@@H](OC(=O)CC(C)C)[C@@H]2[C@@]1(O)COC(=O)C(OC(=O)CC(C)C)C(C)C` (stereo partly specified) [VALERIOTETRATE A]: the pIC50 in test [1] was 5.51; in test [2] it was 5.09; in test [3] it was 5.00; in test [4] it was under 5.00.

Take `CC(=O)O[C@H]1C[C@]2(O)C(COC(=O)C(OC(=O)CC(C)C)C(C)C)=CO[C@@H](OC(=O)CC(C)C)[C@@H]2[C@@]1(O)COC(=O)CC(C)C` (stereo partly specified) [JATAMANVALTRATE B]: the pIC50 in test [1] was 5.41; in test [2], 5.21; in test [3] it was under 5.00; in test [4] it was under 5.00.
